This passage reports IC50 results from ChEMBL document CHEMBL1148755, “Structural analogues of smoothened intracellular loops as potent inhibitors of Hedgehog pathway and cancer cell growth” (J Med Chem, 2007).

Square brackets hold non-standard residues; d marks the D form. Peptide text beside a SMILES is read from it. * marks the point of attachment. Bpa = N[C@@H](Cc1ccc(C(=O)c2ccccc2)cc1)C(=O)O; Palmitoyl = CCCCCCCCCCCCCCCC(=O)*; Nle = CCCC[C@H](N)C(=O)O

Usually IC50 stands for the concentration at which inhibition is half-maximal. Low readings indicate inhibition by little substance, high ones a need for much substance.

In one assay the test system is SK-MEL-2. Put plainly: Growth inhibition of SK-Mel2 melanoma cells after 48 hrs by MTT assay. It counts as functional, cell-based, Homo sapiens. The note with it: Homo sapiens, SK-MEL-2, 48 h. The method, boiled down:
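Cells seeded at 200-400 per well in DMEM with 10% FBS and left to attach for 24 h. The next day, inhibitor in medium at 2× was added in an equal volume, and cells were incubated 48 h in a CO2 incubator. Reference plates were read at time of addition for T0 density. MTT staining was read as absorbance at 544 nm and compared with untreated control cells.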
For orientation: Formazan colour is commonly taken as a measure of viable cells.
In the case of Ac-LTYAWHTSFKAL-OH, the IC50 is over 10000 nM. The same measure, in the same setting: for `CCCCCCCCCCCCCCCC(=O)N[C@@H](CC(C)C)C(=O)N[C@H](C(=O)N[C@@H](Cc1ccc(O)cc1)C(=O)N[C@@H](C)C(=O)N[C@@H](Cc1c[nH]c2ccccc12)C(=O)N[C@@H](Cc1cnc[nH]1)C(=O)N[C@H](C(=O)N[C@@H](CO)C(=O)N[C@@H](Cc1ccccc1)C(=O)N[C@@H](CCCCN)C(=O)N[C@@H](C)C(=O)N[C@@H](CC(C)C)C(=O)NCC(=O)N[C@H](C(=O)N[C@H](C(=O)N[C@@H](Cc1ccc(O)cc1)C(=O)N[C@@H](CCC(N)=O)C(=O)N1CCC[C@H]1C(=O)N[C@@H](CC(C)C)C(=O)N[C@@H](CO)C(=O)NCC(=O)N[C@@H](CCCCN)C(=O)N[C@H](C(=O)N[C@@H](CO)C(=O)N[C@@H](Cc1ccc(O)cc1)C(=O)O)[C@@H](C)O)[C@@H](C)O)[C@@H](C)O)[C@@H](C)O)[C@@H](C)O` (Palmitoyl-LTYAWHTSFKALGTTYQPLSGKTSY-OH) the value was 450 nM. Consider `CCCCCCCCCCCCCCCC(=O)N[C@@H](CC(C)C)C(=O)N[C@H](C(=O)N[C@@H](Cc1ccc(O)cc1)C(=O)N[C@@H](C)C(=O)N[C@@H](Cc1c[nH]c2ccccc12)C(=O)N[C@@H](Cc1cnc[nH]1)C(=O)N[C@H](C(=O)N[C@@H](CO)C(=O)N[C@@H](Cc1ccccc1)C(=O)N[C@@H](CCCCN)C(=O)N[C@@H](C)C(=O)O)[C@@H](C)O)[C@@H](C)O` (Palmitoyl-LTYAWHTSFKA-OH), for which the IC50 is 90 nM.

Compound `CCCCCCCCCCCCCCCC(=O)NCCCC[C@H](NC(=O)[C@H](Cc1ccc(O)cc1)NC(=O)[C@H](CO)NC(=O)[C@@H](NC(=O)[C@H](CCCCN)NC(=O)CNC(=O)[C@H](CO)NC(=O)[C@H](CC(C)C)NC(=O)[C@@H]1CCCN1C(=O)[C@H](CCC(N)=O)NC(=O)[C@H](Cc1ccc(O)cc1)NC(=O)[C@@H](NC(=O)[C@@H](NC(=O)CNC(=O)[C@H](CC(C)C)NC(=O)[C@H](C)NC(=O)[C@H](CCCCN)NC(=O)[C@H](Cc1ccccc1)NC(=O)[C@H](CO)NC(=O)[C@@H](NC(=O)[C@H](Cc1cnc[nH]1)NC(=O)[C@H](Cc1c[nH]c2ccccc12)NC(=O)[C@H](C)NC(=O)[C@H](Cc1ccc(O)cc1)NC(=O)[C@@H](NC(=O)[C@H](CC(C)C)NC(C)=O)[C@@H](C)O)[C@@H](C)O)[C@@H](C)O)[C@@H](C)O)[C@@H](C)O)C(=O)O` (Ac-LTYAWHTSFKALGTTYQPLSGKTSYK(Palmitoyl)-OH) returned an IC50 of 1000 nM. On to `CCCCCCCCCCCCCCCC(=O)NCCCC[C@H](NC(=O)[C@H](CCCNC(=N)N)NC(=O)[C@H](CC(C)C)NC(=O)[C@H](CCSC)NC(=O)[C@@H](NC(=O)[C@H](CCC(=O)O)NC(=O)[C@H](CC(N)=O)NC(=O)[C@@H](NC(=O)[C@H](CCCCN)NC(=O)[C@H](CO)NC(=O)[C@H](C)NC(=O)[C@H](C)NC(=O)[C@H](CCCCN)NC(=O)[C@H](CCC(=O)O)NC(=O)[C@H](CO)NC(=O)[C@H](CC(C)C)NC(=O)[C@H](CC(C)C)NC(=O)CNC(=O)[C@@H]1CCCN1C(=O)[C@H](Cc1c[nH]cn1)NC(=O)[C@H](CC(N)=O)NC(=O)[C@H](CO)NC(=O)[C@H](CCCCN)NC(=O)[C@@H](NC(=O)[C@H](CO)NC(=O)[C@H](Cc1ccccc1)NC(=O)[C@H](CC(C)C)NC(C)=O)[C@@H](C)CC)[C@@H](C)CC)[C@@H](C)O)C(=O)O` (Ac-LFSIKSNHPGLLSEKAASKINETMLRK(Palmitoyl)-OH), for which the IC50 amounted to 950 nM. Same read-out and setting: for `CCCCCCCCCCCCCCCC(=O)N[C@@H](CC(C)C)C(=O)N[C@H](C(=O)N[C@@H](Cc1ccc(O)cc1)C(=O)N[C@@H](C)C(=O)N[C@@H](Cc1c[nH]c2ccccc12)C(=O)N[C@@H](Cc1cnc[nH]1)C(=O)N[C@H](C(=O)N[C@@H](CO)C(=O)N[C@@H](Cc1ccccc1)C(=O)N[C@@H](CCCCN)C(=O)N[C@@H](C)C(=O)N[C@@H](CC(C)C)C(=O)NCC(=O)N[C@H](C(=O)N[C@H](C(=O)N[C@@H](Cc1ccc(O)cc1)C(=O)N[C@@H](CCC(N)=O)C(=O)N1CCC[C@H]1C(=O)N[C@@H](CC(C)C)C(=O)N[C@@H](CO)C(=O)NCC(=O)O)[C@@H](C)O)[C@@H](C)O)[C@@H](C)O)[C@@H](C)O` (Palmitoyl-LTYAWHTSFKALGTTYQPLSG-OH) the value was 1400 nM; for `CCCCCCCCCCCCCCCC(=O)N[C@@H](CC(C)C)C(=O)N[C@@H](Cc1ccccc1)C(=O)N[C@@H](CO)C(=O)N[C@H](C(=O)N[C@@H](CCCCN)C(=O)N[C@@H](CO)C(=O)N[C@@H](CC(N)=O)C(=O)N[C@@H](Cc1c[nH]cn1)C(=O)N1CCC[C@H]1C(=O)NCC(=O)N[C@@H](CC(C)C)C(=O)N[C@@H](CC(C)C)C(=O)N[C@@H](CO)C(=O)N[C@@H](CCC(=O)O)C(=O)N[C@@H](CCCCN)C(=O)N[C@@H](C)C(=O)N[C@@H](C)C(=O)N[C@@H](CO)C(=O)N[C@@H](CCCCN)C(=O)N[C@H](C(=O)N[C@@H](CC(N)=O)C(=O)N[C@@H](CCC(=O)O)C(=O)N[C@H](C(=O)N[C@@H](CCSC)C(=O)N[C@@H](CC(C)C)C(=O)N[C@@H](CCCNC(=N)N)C(=O)O)[C@@H](C)O)[C@@H](C)CC)[C@@H](C)CC` (Palmitoyl-LFSIKSNHPGLLSEKAASKINETMLR-OH), 1500 nM.

Compound `CCCCCCCCCCCCCCCC(=O)N[C@@H](CC(C)C)C(=O)N[C@H](C(=O)N[C@@H](Cc1ccc(O)cc1)C(=O)N[C@@H](C)C(=O)N[C@@H](Cc1ccc(C(=O)c2ccccc2)cc1)C(=O)N[C@@H](Cc1cnc[nH]1)C(=O)N[C@H](C(=O)N[C@@H](CO)C(=O)N[C@@H](Cc1ccccc1)C(=O)N[C@@H](CCCCN)C(=O)N[C@@H](C)C(=O)N[C@@H](CC(C)C)C(=O)O)[C@@H](C)O)[C@@H](C)O` (Palmitoyl-LTYA[Bpa]HTSFKAL-OH) yielded an IC50 of 100 nM. Same read-out and setting: next, Ac-TYAWHTSFKA-OH: 2800 nM.

Take `CCCC[C@H](NC(=O)[C@H](CCCNC(=N)N)NC(=O)[C@H](CCCNC(=N)N)NC(=O)[C@H](CC(N)=O)NC(=O)[C@@H]1CCCN1C(=O)[C@H](Cc1ccccc1)NC(=O)[C@H](Cc1c[nH]c2ccccc12)NC(=O)[C@@H](NC(=O)[C@H](CCCCN)NC(=O)[C@@H](NC(=O)[C@H](CCC(N)=O)NC(=O)[C@H](CCCNC(=N)N)NC(=O)[C@H](CC(C)C)NC(=O)[C@H](C)NC(=O)[C@H](CCCCN)NC(=O)[C@H](Cc1ccccc1)NC(=O)[C@H](CO)NC(=O)[C@@H](NC(=O)[C@H](Cc1cnc[nH]1)NC(=O)[C@H](Cc1c[nH]c2ccccc12)NC(=O)[C@H](C)NC(=O)[C@H](Cc1ccc(O)cc1)NC(=O)[C@@H](NC(=O)[C@H](CC(C)C)NC(C)=O)[C@@H](C)O)[C@@H](C)O)[C@@H](C)CC)[C@@H](C)CC)C(=O)N[C@@H](CCCCN)C(=O)N[C@@H](Cc1c[nH]c2ccccc12)C(=O)N[C@@H](CCCCN)C(=O)N[C@@H](CCCCN)C(=O)O` (Ac-LTYAWHTSFKALRQIKIWFPNRR[Nle]KWKK-OH): the IC50 was over 15000 nM.

The assay is the same for the next values; noted with them: sk-mel-2.
Compound `CCCCCCCCCCCCCCCC(=O)NCCCC[C@H](NC(=O)[C@H](CCCNC(=N)N)NC(=O)[C@H](CC(C)C)NC(=O)[C@H](CCSC)NC(=O)[C@@H](NC(=O)[C@H](CCC(=O)O)NC(=O)[C@H](CC(N)=O)NC(=O)[C@@H](NC(=O)[C@H](CCCCN)NC(=O)[C@H](CO)NC(=O)[C@H](C)NC(=O)[C@H](C)NC(=O)[C@H](CCCCN)NC(=O)[C@H](CCC(=O)O)NC(=O)[C@H](CO)NC(=O)[C@H](CC(C)C)NC(=O)[C@H](CC(C)C)NC(C)=O)[C@@H](C)CC)[C@@H](C)O)C(=O)O` (stereo in doubt; form 1) gave an IC50 of 800 nM.
